# In ChEMBL document CHEMBL1142220, “Small-molecule synergist of the Wnt/beta-catenin signaling pathway” (Proc Natl Acad Sci U S A, 2007):
# Active and inactive are the calls of the source. The calls are words filed in the database; no cut-off is given here.
# Legend:
# HEK293 [1] = test: Effect on Wnt/[…] reporter pathway in HEK293 cells expressing super(8X)TOPFlash reporter assessed as luciferase activity in presence of Wnt-3a; assay type: functional, cell-based; conditions: Homo sapiens
# Summary of the method: (§1)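 HEK293 cells transfected with Super(8X)TOPFlash reporter plus renilla control; 24 h post-transfection, compound added over a dose range with or without Wnt-3a conditioned medium (1:1 vol/vol to growth medium); firefly luciferase read 36 h later, normalized to renilla; error bars SD.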
# HEK293 [2] = test: Effect on Wnt/[…] reporter pathway in HEK293 cells expressing super(8X)TOPFlash reporter plasmid assessed as luciferase activity; assay type: functional, Homo sapiens; summary of the method: as §1
# HEK293 [3] = test: Effect on Wnt/[…] reporter pathway in HEK293 cells expressing super(8X)TOPFlash reporter assessed as luciferase activity at 2.5 uM in presence of Wnt-3a; assay type: functional, Homo sapiens
# Summary of the method: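 HEK293 cells (20,000/well) reverse-transfected with Super(8X)TOPFlash and pTK-RL (Fugene6), 24 h at 37°C; compound 2.5 μM plus Wnt-3a conditioned medium (1:1 vol/vol) added; Dual-Glo luciferase read 36 h later, fold activation normalized to renilla; mean of three independent data points.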
# HEK293 [4] = test: Effect on Wnt/[…] reporter pathway in HEK293 cells expressing super(8X)TOPFlash reporter plasmid assessed as luciferase activity in presence of recombinant Wnt-3a; assay type: functional, cell-based; conditions: Homo sapiens
# HEK293 [5] = test: Effect on Wnt/[…] reporter pathway in HEK293 cells expressing superFOPFlash reporter plasmid assessed as luciferase activity at 0.11 to 25 uM in presence of Wnt-3a; assay type: functional, cell-based; conditions: Homo sapiens, 0.011 to 25 uM, in the assay text read “0.011 to 25 uM” for “0.11 to 25 uM”
# Summary of the method: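 SuperFOPFlash reporter (mutated β-catenin/TCF sites) transfected into HEK293 cells; compound 0.011–25 μM given with Wnt-3a conditioned medium 24 h after transfection; luciferase read after 36 h, normalized to renilla.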
# HEK293 [6] = test: Induction of Wnt-3a-induced Axin2 gene expression in HEK293 cells in presence of Wnt-3a; assay type: functional, cell-based; conditions: Homo sapiens
# HEK293 [7] = test: Induction of Wnt-3a-induced DKK1 gene expression in HEK293 cells in presence of Wnt-3a; assay type: functional, cell-based; conditions: Homo sapiens
# [8] = Activation of Wnt/[…] pathway in Xenopus embryos assessed as full axis formation at 10 uM in presence of XWnt-8 RNA after 24 hrs; assay type: functional
# Summary of the method: (§2)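 XWnt-8 RNA (0.5 pg) co-injected with 10 nL of 10 μM compound (or 10 nL water) into one ventral blastomere at 16- to 32-cell stage; embryos kept 24 h, then scored for partial versus full double axis formation.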
# [9] = Activation of Wnt/[…] pathway in Xenopus embryos assessed as partial double axis formation at 10 uM in presence of XWnt-8 RNA after 24 hrs; assay type: functional; summary of the method: as §2
# [10] = biological target: ADP-ribosylation factor 6 (Mus musculus) (UniProt P62331); test: Inhibition of ADP-ribosylation factor 6 activity in mouse NIH3T3 cells assessed as increase in endogenous ARF6-GTP level at 1 uM relative to control; assay type: cell-based
# [11] = biological target: ADP-ribosylation factor 6 (Mus musculus) (UniProt P62331); test: Inhibition of ADP-ribosylation factor 6 activity in mouse NIH3T3 cells assessed as increase in endogenous ARF6-GTP level at 2.5 uM relative to control; assay type: cell-based
# MDA-MB-231 [12] = test: Inhibition of migration of AMAP1 expressing human MDA-MB-231 cells; assay type: functional, cell-based
# Summary of the method: (§3)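 Modified Boyden chambers, filter underside coated with 5 μg/cm² Matrigel; MDA-MB-231 cells (5,000/well) seeded upper chamber in RPMI1640 with 0.5% BSA plus compound, lower chamber DMEM with 10% FBS; after 12 h, cells on lower side counted by microscopy versus DMSO.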
# MDA-MB-231 [13] = test: Inhibition of migration of AMAP1 expressing human MDA-MB-231 cells at 2.5 uM relative to control; assay type: functional; set-up: scale not given: the % may be the effect or the level left; summary of the method: as §3
# [14] = biological target: ADP-ribosylation factor GTPase-activating protein 1, ARFGAP1 (Homo sapiens) (UniProt Q8N6T3); test: Binding affinity to purified ARFGAP1 by surface plasmon resonance analysis
# HEK293 [15] = test: Reduction of super(8X)TOPFlash reporter activity in HEK293 cells at 0.25 uM in presence of Wnt-3a conditional medium relative to control; assay type: functional, Homo sapiens; set-up: scale not given: the % may be the effect or the level left
# Summary of the method: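 HEK293 cells carrying the Super(8X)TOPFlash luciferase reporter, treated at 0.25 μM in Wnt-3a conditioned medium; reporter luciferase activity compared with DMSO-treated control cells under the same Wnt-3a stimulation.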
# Chain of ADP-ribosylation factor 6 (Mus musculus) (P62331 whole entry): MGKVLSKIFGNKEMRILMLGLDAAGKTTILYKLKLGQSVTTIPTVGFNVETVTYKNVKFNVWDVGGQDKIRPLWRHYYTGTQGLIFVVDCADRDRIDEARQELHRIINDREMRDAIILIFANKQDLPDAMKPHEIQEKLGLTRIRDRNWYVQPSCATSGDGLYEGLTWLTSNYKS
# Chain of ADP-ribosylation factor GTPase-activating protein 1, ARFGAP1 (Homo sapiens) (Q8N6T3 whole entry, looked up): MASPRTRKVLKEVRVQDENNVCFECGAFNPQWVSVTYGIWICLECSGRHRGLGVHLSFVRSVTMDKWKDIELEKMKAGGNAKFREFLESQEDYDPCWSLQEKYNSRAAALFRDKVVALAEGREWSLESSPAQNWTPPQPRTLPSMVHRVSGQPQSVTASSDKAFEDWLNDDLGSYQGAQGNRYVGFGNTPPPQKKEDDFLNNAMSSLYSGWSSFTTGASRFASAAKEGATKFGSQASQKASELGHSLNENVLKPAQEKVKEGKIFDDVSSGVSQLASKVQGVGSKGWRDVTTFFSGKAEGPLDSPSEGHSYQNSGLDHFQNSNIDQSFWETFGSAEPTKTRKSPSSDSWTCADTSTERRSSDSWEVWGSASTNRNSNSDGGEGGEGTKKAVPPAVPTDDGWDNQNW
structure (smiles),measurement,setting,value
OC[C@H](Cc1ccccc1)Nc1nc(Nc2cccc3ccccc23)nc2c1ncn2Cc1ccc(-c2ccccc2)cc1,EC50,HEK293 [1],> 7100 nM
OC[C@H](Cc1ccccc1)Nc1nc(Oc2ccc3c(c2)CCC3)nc2c1ncn2Cc1ccccc1,EC50,HEK293 [1],> 7100 nM
FC(F)(F)c1ccc(Cn2cnc3c(NCCc4ccccc4)nc(Oc4ccc5c(c4)CCC5)nc32)cc1,EC50,HEK293 [1],> 7100 nM
O=[N+]([O-])c1ccc(C[C@@H](CO)Nc2nc(Oc3ccc4c(c3)CCC4)nc3c2ncn3Cc2ccc(-c3ccccc3)cc2)cc1,EC50,HEK293 [1],400 nM
OC[C@H](Cc1ccccc1)Nc1nc(Oc2ccc3c(c2)CCC3)nc2c1ncn2Cc1ccc(-c2ccccc2)cc1,EC50,HEK293 [1],500 nM
same,Activity,HEK293 [2],2
same,Activity,HEK293 [3],200
same,Activity,HEK293 [4],Active
same,Activity,HEK293 [5],inactive
same,Activity,HEK293 [6],Active
same,Activity,HEK293 [7],Active
same,Activity,[8],20.9%
same,Activity,[9],30.2%
same,Activity,[10],Active
same,Activity,[11],Active
same,Activity,MDA-MB-231 [12],Dose-dependent effect
same,Activity,MDA-MB-231 [13],80%
same,Kd,[14],620 nM
O=[N+]([O-])c1ccc(-c2ccc(Cn3cnc4c(N[C@H](CO)Cc5ccccc5)nc(Oc5ccc6c(c5)CCC6)nc43)cc2)cc1,EC50,HEK293 [1],1500 nM
CC1(C)Cc2cc(Oc3nc(NCc4ccccc4)c4ncn(Cc5ccc(-c6ccccc6)cc5)c4n3)ccc2O1,EC50,HEK293 [1],1700 nM
OC[C@H](Cc1ccccc1)Nc1nc(NCc2ccc3c(c2)OCO3)nc2c1ncn2Cc1ccc(-c2ccccc2)cc1,EC50,HEK293 [1],> 7100 nM
OC[C@H](Cc1ccccc1)Nc1nc(Oc2cccc(-c3ccccc3)c2)nc2c1ncn2Cc1ccc(-c2ccccc2)cc1,EC50,HEK293 [1],3100 nM
OC[C@@H](Cc1ccccc1)Nc1nc(Oc2ccc3c(c2)CCC3)nc2c1ncn2Cc1ccc(-c2ccccc2)cc1,EC50,HEK293 [1],> 7100 nM
C[C@H]1CCC/C=C/[C@@H]2C[C@H](O)C[C@H]2[C@H](O)/C=C/C(=O)O1 [BREFELDIN A],Activity,HEK293 [15],50%
OC[C@H](Cc1ccccc1)Nc1nc(Oc2cccc3ccccc23)nc2c1ncn2Cc1ccc(-c2ccccc2)cc1,EC50,HEK293 [1],4600 nM
[N-]=[N+]=Nc1ccc(C[C@@H](CO)Nc2nc(Oc3ccc4c(c3)CCC4)nc3c2ncn3Cc2ccc(-c3ccccc3)cc2)cc1,EC50,HEK293 [1],600 nM
